Data set [1] concerns the target T1, Melanin-concentrating hormone receptor 1 (Homo sapiens, UniProt Q99705). Put plainly: biochemical. Type of data set: cell-based, CHO-K1.
In data set [2] the target is T1, Melanin-concentrating hormone receptor 1. Kind of data set: Antagonist activity at human MCHR1 expressed in CHO-K1 cells assessed as inhibition of MCH peptide mediated response measuring [3H]inositol phosphate production at 10 uM by IP3-SPA-YSI assay. Format: functional, cell-based. Further details: scale not given: the % may be the effect or the level left.
Data set [3] shares this target. Put plainly: Antagonist activity at human MCHR1 expressed in CHO-K1 cells assessed as inhibition of MCH peptide mediated response measuring [3H]inositol phosphate production by IP3-SPA-YSI assay. Type of data set: functional, cell-based.
Data set [4] is described as follows: Solubility of the compound in 5% DMSO and 95% PBS after overnight incubation using plate shaker. Format: physicochemical. The following applies: 5% DMSO and 95% PBS; read-out: solubility. The method, boiled down: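 A 10 mM DMSO stock was diluted into PBS to a final 500 µM (5% DMSO). The mix was left to precipitate overnight at RT on a plate shaker, then centrifuged. Supernatant absorbance was read at 260, 280 and 620 nm. Solubility is the absorbance ratio of PBS supernatant to an acetonitrile reference (100 and 500 µM). The 620 nm reading was used to exclude visible contamination.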

Data set [5] is described as follows: Stability in mouse blood assessed as compound remaining after 30 mins by HPLC analysis. Type of data set: ADME, tissue-based. The conditions noted are these: read-out: Stability.
For another data set, the system named is Mus musculus. Kind of data set: Antiobesity activity in diet induced obese C57BL/6J mouse assessed as decrease in body weight at 30 mg/kg, po bid for 14 days measured at day 14 relative to control. More on the design: scale not given: the % may be the effect or the level left. Format: functional. In short, it runs like this:
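C57BL/6J mice were fed a high-fat diet (60% calories from fat) for about 3 months, to roughly 45 g average body weight. Animals were grouped by initial weight. Dosing was oral, 30 mg/kg twice daily for 14 days, against vehicle controls (n = 12). Body weight and food intake were recorded daily.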

The nature of data set [6]: AUC (0 to 8 hrs) in Swiss albino mouse plasma at 30 mg/kg, po. Format: ADME, organism-based. More on the design: time < 8 hr, dose 30 mg/kg, route oral. The method, boiled down:
(§1)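 Swiss Albino mice given a single oral dose of 30 mg/kg. Plasma and brain were sampled over 0–8 h. AUC(0–8), Cmax, Tmax and t1/2 were derived for each matrix.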

Data set [7] can be described thus: Cmax in Swiss albino mouse plasma at 30 mg/kg, po. Format: ADME, organism-based. Further details: dose 30 mg/kg, route oral. In short, it runs like this: as §1
The nature of data set [8]: Tmax in Swiss albino mouse plasma at 30 mg/kg, po. Type of data set: ADME, organism-based. More on the design: dose 30 mg/kg, route oral. The method, boiled down: as §1
Data set [9] is described as follows: Half life in Swiss albino mouse plasma at 30 mg/kg, po. Further details: dose 30 mg/kg, route oral. Format: ADME, organism-based. In short, it runs like this: as §1
A short description of data set [10]: AUC (0 to 8 hrs) in Swiss albino mouse brain at 30 mg/kg, po. Type of data set: ADME, organism-based. More on the design: time < 8 hr, dose 30 mg/kg, route oral. The method, boiled down:
as §1

Data set [11] is described as follows: Cmax in Swiss albino mouse brain at 30 mg/kg, po. Format: ADME, organism-based. Further details: dose 30 mg/kg, route oral. The method, boiled down:
as §1

Data set [12] in a line: Tmax in Swiss albino mouse brain at 30 mg/kg, po. Format: ADME, organism-based. Further details: dose 30 mg/kg, route oral. The method, boiled down: as §1
The nature of data set [13]: Half life in Swiss albino mouse brain at 30 mg/kg, po. Type of data set: ADME, organism-based. Further details: dose 30 mg/kg, route oral. The method, boiled down:
as §1

Usually IC50 stands for the point on the concentration scale where inhibition reaches its midpoint. In general, solubility refers to the dissolved amount per volume that the medium holds. A word on the AUC(0-t): it is exposure summed from dosing to a finite time, without extrapolation to infinity. A word on the Cmax: it is the highest concentration seen after dosing. For orientation: Tmax means the time at which the peak concentration occurs. The half-life is the time in which the quantity being followed falls by half.

Structures are written as SMILES. Converted amounts (≈) assume the structure as drawn.

T1 sequence (Q99705 whole entry): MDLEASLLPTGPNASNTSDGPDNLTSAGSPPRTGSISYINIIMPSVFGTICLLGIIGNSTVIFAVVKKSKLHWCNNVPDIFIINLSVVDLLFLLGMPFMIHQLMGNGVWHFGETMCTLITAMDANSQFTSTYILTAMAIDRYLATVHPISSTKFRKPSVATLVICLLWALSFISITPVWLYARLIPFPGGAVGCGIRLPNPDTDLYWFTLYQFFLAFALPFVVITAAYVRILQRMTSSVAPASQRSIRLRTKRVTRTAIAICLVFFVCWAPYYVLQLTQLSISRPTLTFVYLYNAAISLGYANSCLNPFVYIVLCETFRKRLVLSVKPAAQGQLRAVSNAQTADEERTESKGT

In data set [1], `Cc1nc(N2CCC(O)(C(N)=O)CC2)nc2ccc(NC(=O)COc3ccc(OC(F)(F)F)cc3)cc12` gave an IC50 of 636 nM. In data set [2], the Activity amounted to 72%.

As for `Cc1nc(N2CCC(N3CCOCC3)CC2)nc2ccc(NC(=O)COc3ccc(OC(F)(F)F)cc3)cc12`, the figures for the IC50 in data set [1] and in [3] were 6 nM and 16 nM, respectively. Further, in [4], the solubility was 12 µM (≈ 6.55 µg/mL). Also, the remaining at 0.5 h in [5] amounted to 29%. In addition, the Activity with Mus musculus amounted to 12%. Also, the AUC(0-t) at 8 h was 1.02 µM·h in data set [6] and 6.21 µM·h in data set [10]. In addition, the Cmax in data set [7] is 430 nM; in data set [11] it was 2660 nM. The Tmax in [8] and in data set [12] was 1 h throughout. For the same molecule, the half-life in data set [9] is 3 h; in data set [13] it was 1.7 h.

The values are drawn from ChEMBL document CHEMBL2016458, “Design and optimization of quinazoline derivatives as melanin concentrating hormone receptor 1 (MCHR1) antagonists” (Bioorg Med Chem Lett, 2012).
